Screening data: PubChem BioAssay, several laboratories
Compounds with a hit are over-represented: about 1.6% of the library has one in this group of screens.
ARFGAP1 inhibitor – inhibitors of rat ARFGAP1 GAP activity, primary screen, biochemical, fluorescence polarization, GDP tracer. ADP-ribosylation factor GTPase-activating protein 1 (Rattus norvegicus), Q62848. Arfgap1-stimulated ARF1 GTP hydrolysis, GDP FP detection. inhibition, % at 16.5 µM. 360,000 compounds, 0.26% hits. AID 651572, 2012;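 active means inhibition above a per-plate limit, mean inhibition of low control wells plus 3 SD, cut at about 25% in these data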;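 further: 0% = DMSO wells with enzyme and 100% = wells lacking Arfgap1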
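Material – truncated rat Arfgap1 GAP domain · Buffer or medium – HEPES-based buffer, pH 7.5 · Reagent – human ARF1(Δ1-17)-GTP substrate · Dosing – 16.5 µM single point, 1.26% DMSO · Schedule – GTP hydrolysis reaction 2 h at 25 °C · Technique – GDP detection by fluorescence polarization · Benchmarks – No-Arfgap1 wells (100%) versus DMSO full-reaction wells (0%) · Repeats – single replicate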
Neddylation inh – inhibitors of cullin neddylation, primary screen, biochemical, TR-FRET, uHTS, NAE and Ubc12 | inhibition, % at 25 µM | 360,000 compounds, 0.58% hits | NEDD8-conjugating enzyme Ubc12 (Homo sapiens) + NEDD8-activating enzyme E1 regulatory …; in the data active means inhibition above about 36%
Target sequence (P61081 whole entry, looked up): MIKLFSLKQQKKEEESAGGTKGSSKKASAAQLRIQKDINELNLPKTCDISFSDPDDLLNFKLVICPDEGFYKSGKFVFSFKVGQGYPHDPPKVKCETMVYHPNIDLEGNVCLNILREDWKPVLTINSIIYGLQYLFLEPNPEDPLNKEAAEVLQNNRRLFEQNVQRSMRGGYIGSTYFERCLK
Target sequence (Q13564 whole entry, looked up): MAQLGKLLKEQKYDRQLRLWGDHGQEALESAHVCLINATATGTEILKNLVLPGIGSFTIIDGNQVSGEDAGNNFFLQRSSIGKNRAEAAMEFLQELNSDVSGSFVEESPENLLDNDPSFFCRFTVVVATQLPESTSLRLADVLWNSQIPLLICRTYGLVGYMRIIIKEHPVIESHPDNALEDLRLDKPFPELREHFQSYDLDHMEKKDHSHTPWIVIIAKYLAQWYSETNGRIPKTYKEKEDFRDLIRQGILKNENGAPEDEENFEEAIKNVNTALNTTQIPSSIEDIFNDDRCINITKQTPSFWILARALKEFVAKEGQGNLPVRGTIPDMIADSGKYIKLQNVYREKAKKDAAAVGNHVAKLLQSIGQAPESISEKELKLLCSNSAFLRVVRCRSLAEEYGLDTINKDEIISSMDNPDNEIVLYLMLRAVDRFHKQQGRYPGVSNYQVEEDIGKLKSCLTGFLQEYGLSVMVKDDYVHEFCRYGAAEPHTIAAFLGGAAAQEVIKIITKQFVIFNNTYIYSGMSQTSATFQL
H9c2 protect – cardioprotection against H2O2-induced cell death, primary screen, uHTS, H9c2 cells, ATPLite luminescence; H9c2 cardiomyocytes, H2O2 injury protection, 2 h; protection from H2O2 cell death, % at 20 µM; 360,000 compounds, 0.63% hits; AID 588492, 2011;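 active means compounds giving at least 50% protection of heart cells from peroxide-induced death in the single-dose screen, raw or plate-pattern-corrected value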;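 further: 0% = DMSO wells with peroxide and 100% = DMSO wells without peroxide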
ASAP1 GAP inh – inhibitors of human ASAP1 ArfGAP activity, primary screen, biochemical, fluorescence polarization | Arf-GAP with SH3 domain, ANK repeat and PH domain-containing protein 1 (Homo sapiens), … | ASAP1-stimulated ARF1 GTP hydrolysis, GDP FP detection | inhibition, % at 16.5 µM | 360,000 compounds, 0.19% hits; in the data active means inhibition above about 25%;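 further: 0% = vehicle with enzyme and substrate and 100% = no enzyme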
Starred values were filed as active, the others as inactive; / = no result shown.

SMILES	ARFGAP1 inhibitor	Neddylation inh	H9c2 protect	ASAP1 GAP inh
Cc1cc(C)c2c3c(sc2n1)C(c1cccc(F)c1)C(C#N)=C(N)O3 (stereo not drawn)	11.6	52.8*	-5.1	20.4
COc1ccc([N+](=O)[O-])cc1NC(=O)C(C)OC(=O)Cn1[nH]c(=O)c2ccccc2c1=O (stereo not drawn)	1.7	-17.1	58.0*	3.6
CCOc1cc(/C=C/c2ccc3cccc([N+](=O)[O-])c3n2)ccc1OCC(=O)N(C)C	10.3	-0.3	56.6*	14.2
Cc1ccc2cc3c(NC(=O)c4cccnc4)nn(C)c3nc2c1	8.5	36.6	58.9*	6.0
O=C(Cc1ccc(NC(=O)C2CCN(C(=O)C3CCCC3)CC2)cc1)Nc1cccc(C(=O)N2CCCC2)c1	1.4	/	/	3.6
C[C@@H]1CN([C@@H](C)CO)C(=O)CCCn2cc(nn2)CO[C@H]1CN(C)C(=O)Nc1cccc(Oc2ccccn2)c1	5.4	/	/	1.4
CCc1cc(=O)oc2cc(OCC(=O)O)c(Cl)cc12	0.5	14.5	5.1	-1.2
CCCC(=O)Nc1nc2ccc(NC(=O)c3ccc(Br)o3)cc2s1	8.7	13.6	72.6*	-1.2
CCOC(=O)c1c(C)[nH]c(C(=O)COc2ccc3ccc(=O)oc3c2)c1C	-12.1	-6.1	52.3*	-1.9
Cc1ccccc1NC(=O)COC(=O)CCc1nc2ccccc2c(=O)[nH]1	8.8	13.1	65.0*	9.8
Cc1ccc(-c2nn(-c3ccccc3)cc2C(=O)N2CCN(c3ccccn3)CC2)cc1	11.7	6.6	-5.6	-3.2
COc1ccc(C(=O)NN/C=C/C(=O)c2ccc(Br)cc2)cc1	6.1	-11.3	58.5*	-2.8
CCOC(=O)CSC1=C(C#N)C(c2ccccc2OCC)C(C(=O)OCC)C(=O)N1 (stereo not drawn)	-2.4	-8.8	7.8	3.5
Cn1c(C(=O)Nc2ccc3c(c2)OCO3)cc2c(=O)n(C)c3ccccc3c21	5.3	/	28.7	1.6
COc1ccc(C(C(=O)NCc2ccccc2)N(C(=O)c2snc(C(N)=O)c2N)c2ccccc2OC)cc1OC (stereo not drawn)	8.2	52.9*	-1.4	-5.8
CCOC(=O)c1ccc2[nH]c(C)c(C)c2c1	6.9	20.2	-3.6	-0.1
COc1ccc(N(C(=O)c2snc(C(N)=O)c2N)C(C(=O)NC2CCCC2)c2ccc(F)cc2)c(OC)c1 (stereo not drawn)	0.3	/	-3.6	3.0
CSCCC(NC(=O)OCc1ccccc1)C(=O)NC(Cc1c[nH]c2ccccc12)C(=O)O (stereo not drawn)	-8.9	/	/	-7.6
Nc1ccc(-c2n[nH]c(=O)c3ccccc23)cc1N	3.2	3.6	79.5*	2.7
CC(=O)n1cc(/C=N/NC(=O)c2sc(C)nc2C)c2ccccc21	4.3	3.2	56.5*	2.0
Oc1c(Cl)cc(Cl)cc1C=Nc1ccc2c(c1)OCCO2	-0.5	20.6	72.0*	14.9
Nc1[nH]c(C(=O)c2ccccc2)c(-c2ccc3ccccc3c2)c1C(=O)NCc1cccc2ccccc12	8.8	/	/	-2.5
CCOC(=O)C1CCN(c2cc3c(cc2NC(=O)c2ccccc2)n(C)c(=O)n3C)CC1	-10.5	32.3	65.6*	-13.4
N#C/C(C(=O)N1CCCC1)=C1/N=C(N)c2ccccc21	-3.5	-3.4	-0.2	12.6
Cc1c(/C=N/NC(=O)c2cc(Br)ccc2O)c(=O)n(C)c(=O)n1C	4.4	-1.1	1.1	-2.0
SMILES	ARFGAP1 inhibitor	Neddylation inh	H9c2 protect	ASAP1 GAP inh
COc1ccc(/C=N\NC(=O)c2c(C)nc3ccc(Br)cn23)cc1	7.2	-8.4	59.9*	7.4
O=C(COC(=O)/C=C/c1cn(-c2ccccc2)nc1-c1ccc2c(c1)OCCO2)NC1CCS(=O)(=O)C1 (stereo not drawn)	14.4	/	56.8*	3.9
CCN(CC(=O)Nc1cc(Cl)ccc1C)C(=O)C1CCN(c2ncnc3sc(C)c(C)c23)CC1	2.0	-48.9	76.9*	4.2
COc1cc(/C=C2/C(=O)NN(c3ccc(Cl)cc3)C2=O)cc(Br)c1O	-5.3	-1.0	4.1	-7.4
CCN1CCN(Cc2ccc(NC(=O)c3cc(NC(=O)c4cc(-c5ccc(OC)cc5)n[nH]4)cc(OC)c3)cc2C(F)(F)F)CC1	31.0*	3.8	-2.4	26.2*
O=C(N[C@H](C(=O)N1CCC[C@H]1C(=O)NC1CCCC1)C1CCCCC1)C1CCCC1	3.5	/	/	3.6
O=C(CCn1nc(-c2ccccc2)c2ccccc2c1=O)N1CCN(c2ccccc2)CC1	1.9	6.8	52.9*	8.7
C[C@@H]1CN([C@@H](C)CO)C(=O)CCCn2cc(nn2)CO[C@H]1CN(C)C(=O)C1CCCCC1	-3.4	/	/	3.7
C/C=C(/C)C(=O)O[C@@H]1c2c(ccc3ccc(=O)oc23)OC(C)(C)[C@@H]1OC(=O)/C(C)=C\C	1.5	2.1	-20.3	-8.2
COc1cccc(/C=C2/C(=O)NN(c3ccc(Br)cc3)C2=O)c1O	-11.4	-7.5	51.9*	1.5
COc1ccc(-n2c(SCc3ccc([N+](=O)[O-])cc3)nnc2-c2ccccc2)cc1	-4.9	-5.4	3.7	1.8
CC(C)(C)c1csc(NNC(=O)c2ccc(Br)cc2)n1	7.9	1.9	54.8*	7.3
CCCN1CCC2(CC1)C(C#N)=C(N)Oc1c2sc2nc(C)cc(C)c12	2.0	-5.6	12.3	9.2
Cc1ccc(-c2cc(-c3ccc(Cl)cc3)c(C#N)c(N)n2)o1	-1.6	48.4*	1.4	1.9
O=C(COC(=O)c1c2c(nc3ccccc13)/C(=C/c1cccc([N+](=O)[O-])c1)CCC2)NC1CCS(=O)(=O)C1 (stereo not drawn)	16.3	-4.2	58.8*	10.5
O=S1(=O)N[C@H](Cc2ccccc2)COc2cc(N3CCOCC3)ccc21	8.5	/	/	-7.1
CCCn1c(SC(C(=O)Nc2cccc(OC)c2)c2ccccc2)nc2ccccc2c1=O (stereo not drawn)	1.2	-76.7	50.4*	-1.2
CCN1C(=O)[C@H]2[C@@H](c3ccc(-c4ccccc4)cc3)N[C@@](C)(C(=O)OC)[C@H]2C1=O	-3.3	-8.1	0.6	5.5
S=c1[nH]c2cnc(Cl)nc2[nH]1	10.0	2.5	1.8	2.8
CCN(CC)C(=O)c1ncn2c1C(=O)NC[C@H]2C	0.1	/	/	0.9
COc1cc(/C=N/NC2=NCCCCC2)ccc1O	0.0	7.1	1.8	17.6
C/C(=N\NC(=O)c1cc(C2CC2)nc2ccccc12)c1ccc(O)cc1O	4.0	15.1	50.6*	-9.0
O=C1NC[C@@H](CCCCN2C[C@H](Cc3ccc(O)cc3)N(CC3CCCCC3)C(=O)C2=O)N(Cc2ccccc2)C1=O	1.1	4.3	/	-2.4
Cc1ccc(-c2nn3c(C)nnc3s2)cc1NC(=O)c1ccc(-c2cccc(Cl)c2)o1	14.1	12.8	65.1*	-6.6
CCCN1CCN(C(=O)CCc2nnc3ccc(N4CCN(c5cccc(OC)c5)CC4)nn23)CC1	-2.3	2.0	55.2*	8.9
